Measurements reported in ChEMBL document CHEMBL1146085, “Nanomolar inhibitors of the peptidyl prolyl cis/trans isomerase Pin1 from combinatorial peptide libraries” (J Med Chem, 2006).
Each block holds one molecule with its values, some of them ahead of it. Where a SMILES comes first, the peptide text is derived from it. [ ]: non-standard residue; d: D form. The star is where a group is joined. dalloThr(PO3H2) = C[C@@H](OP(=O)(O)O)[C@@H](N)C(=O)O; alloThr(PO3H2) = C[C@H](OP(=O)(O)O)[C@H](N)C(=O)O; Biotin = O=C1N[C@H]2[C@H](CS[C@H]2CCCCC(=O)*)N1; Bip = N[C@@H](Cc1ccc(-c2ccccc2)cc1)C(=O)O; 2Nal = N[C@@H](Cc1ccc2ccccc2c1)C(=O)O; Bta = N[C@@H](Cc1csc2ccccc12)C(=O)O; Cha = N[C@@H](CC1CCCCC1)C(=O)O; Tle = CC(C)(C)[C@H](N)C(=O)O; Pip = O=C(O)[C@@H]1CCCCN1; NMeA = CN[C@@H](C)C(=O)O

Legend:
[1] = Inhibition of PP1 at 500 uM
[2] = target: cAMP-dependent protein kinase (PKA) (Homo sapiens) (UniProt P22694+P17612+P22612); experiment: Inhibition of PKA at 500 uM; assay type: protein assay
[3] = target: Protein kinase C (PKC) (Homo sapiens) (UniProt O94806+P41743+P17252+P05129+Q05655+P05771+Q05513+Q02156+P24723+Q15139+Q04759); experiment: Inhibition of PKC at 500 uM; assay type: protein assay
[4] = target: Peptidyl-prolyl cis-trans isomerase FKBP1A (Homo sapiens) (UniProt P62942); experiment: Inhibition of FKBP12 at 500 uM
[5] = target: Serine/threonine protein phosphatase PP2B-alpha catalytic subunit (Homo sapiens) (UniProt P16298); experiment: Inhibition of PP2B at 500 uM
[6] = Inhibition of PP2A at 500 uM
[7] = target: Peptidyl-prolyl cis-trans isomerase NIMA-interacting 1 (Homo sapiens, UniProt Q13526); experiment: Inhibition of human Pin1 PPIase Activity by protease free PPIase assay
In short: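 Protease-free PPIase assay using Abz-Ala-Glu-Pro-Phe-NH-Np as substrate in 35 mM HEPES, pH 7.8, at 10 °C. Ki derived from concentration-dependent measurement of remaining Pin1 activity.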

[8] = target: Mitogen-activated protein kinase 1 (Homo sapiens) (UniProt P28482); experiment: Inhibition of ERK2 at 500 uM
[9] = target: Peptidyl-prolyl cis-trans isomerase A (Homo sapiens) (UniProt P62937); experiment: Inhibition of Cyp18 at 500 uM
[10] = target: Peptidyl-prolyl cis-trans isomerase NIMA-interacting 4 (Homo sapiens) (UniProt Q9Y237); experiment: Inhibition of Par14 at 500 uM
HeLa = experiment: Stability in HeLa cells after 5 hrs incubation; assay type: ADME, cell-based; conditions: human
In short: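 Peptide incubated 5 h in whole HeLa cell lysate without phosphatase or protease inhibitors. Biotin-conjugated species pulled down on streptavidin Sepharose and analysed by mass spectrometry. Separately, 5 µM peptide analysed by capillary electrophoresis in 50 mM sodium phosphate, pH 7.0, detected at 220 nm, against a reference sample in buffer alone.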

Chain of Peptidyl-prolyl cis-trans isomerase NIMA-interacting 1 (Q13526 whole entry): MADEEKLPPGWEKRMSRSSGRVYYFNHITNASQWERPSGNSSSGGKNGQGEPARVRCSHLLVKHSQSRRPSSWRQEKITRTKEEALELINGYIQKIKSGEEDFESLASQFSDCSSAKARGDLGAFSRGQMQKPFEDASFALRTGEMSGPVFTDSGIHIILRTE
Chain of Peptidyl-prolyl cis-trans isomerase A (Homo sapiens) (P62937 whole entry, looked up): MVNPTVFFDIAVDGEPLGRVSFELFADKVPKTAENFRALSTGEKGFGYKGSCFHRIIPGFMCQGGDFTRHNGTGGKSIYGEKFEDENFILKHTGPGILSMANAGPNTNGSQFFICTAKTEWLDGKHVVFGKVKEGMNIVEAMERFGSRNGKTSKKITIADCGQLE
Chain of Peptidyl-prolyl cis-trans isomerase FKBP1A (Homo sapiens) (P62942 whole entry): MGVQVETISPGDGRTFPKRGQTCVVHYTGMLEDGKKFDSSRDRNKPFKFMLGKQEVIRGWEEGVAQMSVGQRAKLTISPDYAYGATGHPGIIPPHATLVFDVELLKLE
Chain of Peptidyl-prolyl cis-trans isomerase NIMA-interacting 4 (Homo sapiens) (Q9Y237 whole entry): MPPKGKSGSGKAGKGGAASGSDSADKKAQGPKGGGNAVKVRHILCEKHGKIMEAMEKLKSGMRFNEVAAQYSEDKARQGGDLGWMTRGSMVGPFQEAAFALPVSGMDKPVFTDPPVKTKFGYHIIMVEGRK
Chain of Mitogen-activated protein kinase 1 (Homo sapiens) (P28482 whole entry): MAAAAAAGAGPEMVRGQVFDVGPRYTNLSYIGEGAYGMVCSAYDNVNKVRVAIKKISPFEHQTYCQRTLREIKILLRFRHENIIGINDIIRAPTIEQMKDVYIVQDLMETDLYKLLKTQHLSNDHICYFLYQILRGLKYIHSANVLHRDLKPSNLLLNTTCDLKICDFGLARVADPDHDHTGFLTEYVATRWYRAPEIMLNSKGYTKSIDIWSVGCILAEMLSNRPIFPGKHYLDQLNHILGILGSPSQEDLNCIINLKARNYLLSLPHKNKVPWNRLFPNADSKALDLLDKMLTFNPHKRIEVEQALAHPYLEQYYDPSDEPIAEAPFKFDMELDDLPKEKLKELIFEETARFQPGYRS

Structure (SMILES): CC(=O)N[C@@H](Cc1csc2ccccc12)C(=O)N[C@H](C(=O)N1CCCC[C@@H]1C(=O)N[C@@H](Cc1ccc2ccccc2c1)C(=O)N[C@@H](CCC(N)=O)C(N)=O)[C@@H](C)OP(=O)(O)O
- Ki [7]: 258 nM

Structure (SMILES): CC(=O)N[C@@H](Cc1ccccc1)C(=O)N[C@@H](C(=O)N1CCCC[C@H]1C(=O)N[C@@H](Cc1ccc2ccccc2c1)C(=O)N[C@@H](CCC(N)=O)C(N)=O)[C@H](C)OP(=O)(O)O
- Activity (HeLa): Stable

Structure (SMILES): CC(=O)N[C@@H](CCCCNC(=O)CCCC[C@@H]1SC[C@@H]2NC(=O)N[C@@H]21)C(=O)N[C@@H](C)C(=O)N[C@@H](C)C(=O)N[C@@H](Cc1ccccc1)C(=O)N[C@H](C(=O)N(C)[C@@H](C)C(=O)N[C@@H](Cc1csc2ccccc12)C(=O)N[C@@H](CCC(N)=O)C(N)=O)[C@H](C)OP(=O)(O)O (Ac-K(Biotin)AAF[alloThr(PO3H2)][NMeA][Bta]Q-NH2)
- IC50 [7]: 20000 nM

Structure (SMILES): CC(=O)N[C@@H](Cc1ccccc1)C(=O)N[C@H](C(=O)N1CCCC[C@@H]1C(=O)N[C@@H](Cc1ccc2ccccc2c1)C(=O)N[C@@H](CCC(N)=O)C(N)=O)[C@H](C)OP(=O)(O)O
- Ki [7]: 547 nM

Second part, the molecule after the results:

- inhibition [1]: < 10%
- inhibition [2]: < 10%
- inhibition [3]: < 10%
- inhibition [4]: < 10%
- inhibition [5]: < 10%
- inhibition [6]: < 10%
- Ki [7]: 1.2 nM
- inhibition [8]: < 10%
- inhibition [9]: < 10%
- inhibition [10]: < 10%
Structure (SMILES): CC(=O)N[C@@H](CCCCNC(=O)CCCC[C@@H]1SC[C@@H]2NC(=O)N[C@@H]21)C(=O)N[C@@H](C)C(=O)N[C@@H](C)C(=O)N[C@@H](Cc1csc2ccccc12)C(=O)N[C@@H](C(=O)N1CCCC[C@H]1C(=O)N[C@@H](Cc1ccc2ccccc2c1)C(=O)N[C@@H](CCC(N)=O)C(N)=O)[C@@H](C)OP(=O)(O)O (Ac-K(Biotin)AA[Bta][dalloThr(PO3H2)][Pip][2Nal]Q-NH2)

- IC50 [7]: > 50000 nM
Structure (SMILES): CC(=O)N[C@@H](CCCCNC(=O)CCCC[C@@H]1SC[C@@H]2NC(=O)N[C@@H]21)C(=O)N[C@@H](C)C(=O)N[C@@H](C)C(=O)N[C@@H](Cc1ccc2ccccc2c1)C(=O)N[C@H](C(=O)N1CCC[C@H]1C(=O)N[C@@H](CC1CCCCC1)C(=O)N[C@@H](CCC(N)=O)C(N)=O)[C@H](C)OP(=O)(O)O (Ac-K(Biotin)AA[2Nal][alloThr(PO3H2)]P[Cha]Q-NH2)

- IC50 [7]: 18000 nM
- Ki [7]: 4.8 nM
Structure (SMILES): CC(=O)N[C@@H](CCCCNC(=O)CCCC[C@@H]1SC[C@@H]2NC(=O)N[C@@H]21)C(=O)N[C@@H](C)C(=O)N[C@@H](C)C(=O)N[C@@H](Cc1ccc(-c2ccccc2)cc1)C(=O)N[C@H](C(=O)N1CCC[C@H]1C(=O)N[C@@H](Cc1ccc2ccccc2c1)C(=O)N[C@@H](CCC(N)=O)C(N)=O)[C@H](C)OP(=O)(O)O (Ac-K(Biotin)AA[Bip][alloThr(PO3H2)]P[2Nal]Q-NH2)

- IC50 [7]: > 50000 nM
Structure (SMILES): CC(=O)N[C@@H](CCCCNC(=O)CCCC[C@@H]1SC[C@@H]2NC(=O)N[C@@H]21)C(=O)N[C@@H](C)C(=O)N[C@@H](C)C(=O)N[C@@H](Cc1ccc2ccccc2c1)C(=O)N[C@H](C(=O)N1CCC[C@H]1C(=O)N[C@H](C(=O)N[C@@H](CCC(N)=O)C(N)=O)C(C)(C)C)[C@H](C)OP(=O)(O)O (Ac-K(Biotin)AA[2Nal][alloThr(PO3H2)]P[Tle]Q-NH2)
